pIC50: −log10 of the molar value. Active and inactive are the calls of the source. The rule behind the calls is not given here.
Key:
[1] = target: Mitogen-activated protein kinase 10 (Homo sapiens) (UniProt P53779); assay: Binding affinity to wild-type human partial length JNK3 (V28 to Q422 residues) expressed in mammalian expression system assessed as residual binding level at 1 uM by Kinomescan method relative to control
[2] = target: Proto-oncogene tyrosine-protein kinase receptor Ret (Homo sapiens) (UniProt P07949); assay: Binding affinity to wild-type human partial length RET (E713 to D1014 residues) expressed in bacterial expression system assessed as residual binding level at 1 uM by Kinomescan method relative to control
[3] = target: Calcium/calmodulin-dependent protein kinase type II subunit beta (Homo sapiens) (UniProt Q13554); assay: Binding affinity to wild-type human partial length CAMK2B (M1 to Q380 residues) expressed in bacterial expression system assessed as residual binding level at 1 uM by Kinomescan method relative to control
Chain of Calcium/calmodulin-dependent protein kinase type II subunit beta (Homo sapiens) (Q13554 whole entry, the tested form may be a part): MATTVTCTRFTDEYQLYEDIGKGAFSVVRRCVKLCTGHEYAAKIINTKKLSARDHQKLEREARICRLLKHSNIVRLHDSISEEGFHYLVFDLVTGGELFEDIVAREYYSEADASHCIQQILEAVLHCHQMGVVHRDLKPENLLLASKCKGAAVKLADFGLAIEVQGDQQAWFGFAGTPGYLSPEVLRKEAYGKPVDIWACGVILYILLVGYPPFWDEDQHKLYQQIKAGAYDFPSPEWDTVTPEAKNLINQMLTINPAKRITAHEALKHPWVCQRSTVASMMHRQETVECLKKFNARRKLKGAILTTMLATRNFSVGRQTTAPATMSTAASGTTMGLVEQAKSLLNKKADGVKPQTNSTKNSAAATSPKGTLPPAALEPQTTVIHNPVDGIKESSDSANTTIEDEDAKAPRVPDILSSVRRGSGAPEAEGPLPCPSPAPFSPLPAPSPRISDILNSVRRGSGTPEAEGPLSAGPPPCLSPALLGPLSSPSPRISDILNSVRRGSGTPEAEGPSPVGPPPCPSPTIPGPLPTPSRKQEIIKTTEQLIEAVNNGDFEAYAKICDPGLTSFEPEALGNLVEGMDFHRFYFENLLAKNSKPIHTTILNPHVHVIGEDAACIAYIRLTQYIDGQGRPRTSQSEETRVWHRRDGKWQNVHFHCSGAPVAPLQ

[4] = target: Serine/threonine-protein kinase Nek6 (Homo sapiens) (UniProt Q9HC98); assay: Binding affinity to wild-type human full length NEK6 (M8 to T313 residues) expressed in bacterial expression system assessed as residual binding level at 1 uM by Kinomescan method relative to control
Chain of Serine/threonine-protein kinase Nek6 (Homo sapiens) (Q9HC98 whole entry, the tested form may be a part): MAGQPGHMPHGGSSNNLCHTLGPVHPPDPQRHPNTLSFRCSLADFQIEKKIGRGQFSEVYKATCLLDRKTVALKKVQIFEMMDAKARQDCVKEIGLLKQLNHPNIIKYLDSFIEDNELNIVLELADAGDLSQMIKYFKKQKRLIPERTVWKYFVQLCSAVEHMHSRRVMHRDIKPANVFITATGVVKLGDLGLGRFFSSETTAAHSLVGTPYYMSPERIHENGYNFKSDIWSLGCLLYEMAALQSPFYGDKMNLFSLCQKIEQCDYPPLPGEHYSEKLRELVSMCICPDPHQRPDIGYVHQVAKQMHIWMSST
Outline: (§1)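 Active-site-directed competition binding panel (KinomeScan) covering 468 kinases. Test agent was screened at 1 μM. The read-out is the remaining kinase signal expressed relative to a DMSO control. Scores above 35%, taken as weak binding, were not reported.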

[5] = target: Ephrin type-B receptor 2 (Homo sapiens) (UniProt P29323); assay: Binding affinity to wild-type human partial length EPHB2 (I597 to L902 residues) expressed in bacterial expression system assessed as residual binding level at 1 uM by Kinomescan method relative to control
Chain of Ephrin type-B receptor 2 (Homo sapiens) (P29323 whole entry, the tested form may be a part): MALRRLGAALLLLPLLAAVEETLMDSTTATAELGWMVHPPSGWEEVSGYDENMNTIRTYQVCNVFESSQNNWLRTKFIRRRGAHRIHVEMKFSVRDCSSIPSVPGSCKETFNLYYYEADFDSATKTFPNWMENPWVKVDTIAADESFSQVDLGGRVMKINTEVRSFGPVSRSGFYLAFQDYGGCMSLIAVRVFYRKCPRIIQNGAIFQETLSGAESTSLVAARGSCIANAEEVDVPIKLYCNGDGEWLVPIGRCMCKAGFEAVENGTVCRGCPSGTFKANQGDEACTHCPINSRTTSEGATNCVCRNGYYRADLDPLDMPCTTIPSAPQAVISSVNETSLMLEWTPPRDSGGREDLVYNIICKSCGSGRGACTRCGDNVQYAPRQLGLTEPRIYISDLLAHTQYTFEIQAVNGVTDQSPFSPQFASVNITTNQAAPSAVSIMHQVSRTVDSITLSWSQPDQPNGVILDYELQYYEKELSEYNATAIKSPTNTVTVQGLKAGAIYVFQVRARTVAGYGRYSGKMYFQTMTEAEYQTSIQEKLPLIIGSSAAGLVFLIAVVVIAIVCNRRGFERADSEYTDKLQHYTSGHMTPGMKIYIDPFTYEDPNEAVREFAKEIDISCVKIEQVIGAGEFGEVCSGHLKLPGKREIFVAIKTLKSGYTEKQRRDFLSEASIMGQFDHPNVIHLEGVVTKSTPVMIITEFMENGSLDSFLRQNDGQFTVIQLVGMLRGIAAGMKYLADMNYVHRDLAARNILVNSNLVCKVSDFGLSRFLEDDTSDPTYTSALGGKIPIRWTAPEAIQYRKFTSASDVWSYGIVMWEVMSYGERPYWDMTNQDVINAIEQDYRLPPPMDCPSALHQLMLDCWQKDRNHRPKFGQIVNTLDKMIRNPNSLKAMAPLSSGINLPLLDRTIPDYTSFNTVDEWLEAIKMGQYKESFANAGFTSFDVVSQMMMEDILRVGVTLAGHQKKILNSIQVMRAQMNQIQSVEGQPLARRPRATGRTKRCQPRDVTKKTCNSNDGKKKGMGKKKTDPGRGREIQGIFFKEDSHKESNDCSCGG
Outline: (§2)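 Active-site-directed competition binding panel of 468 kinases (KinomeScan), compound at 1 μM. The read-out is kinase remaining bound, given as a percentage of the DMSO control. […]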

[6] = system: Receptor-type tyrosine-protein kinase FLT3 (Homo sapiens), P36888 [R834Q]; assay: Binding affinity to human partial length FLT3 R834Q mutant (V592 to Y969 residues) expressed in mammalian expression system assessed as residual binding level at 1 uM by Kinomescan method relative to control
Outline: (§3)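 KinomeScan active site-directed competition binding panel (468 kinases), compound tested at 1 μM. Result expressed as remaining kinase signal versus DMSO control (percent of control).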

[7] = target: Tyrosine-protein kinase TXK (Homo sapiens) (UniProt P42681); assay: Binding affinity to wild-type human partial length TXK (L238 to W527 residues) expressed in bacterial expression system assessed as residual binding level at 1 uM by Kinomescan method relative to control
Outline: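 Active site-directed competition binding panel (KinomeScan, 468 kinases). Test compound at 1 μM. Read-out is kinase binding remaining versus DMSO control, expressed as percent of control. Scores above 35% are treated as weak binding.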

[8] = target: Myosin light chain kinase, smooth muscle (Homo sapiens) (UniProt Q15746); assay: Binding affinity to wild-type human full length MYLK (M854 to E1845 residues) expressed in mammalian expression system assessed as residual binding level at 1 uM by Kinomescan method relative to control; outline: as §1
[9] = target: Ephrin type-A receptor 7 (Homo sapiens) (UniProt Q15375); assay: Binding affinity to wild-type human partial length EPHA7 (Y608 to S912 residues) expressed in bacterial expression system assessed as residual binding level at 1 uM by Kinomescan method relative to control
[10] = target: Mitogen-activated protein kinase kinase kinase 6 (Homo sapiens) (UniProt O95382); assay: Binding affinity to wild-type human partial length ASK2 (M278 to R972 residues) expressed in mammalian expression system assessed as residual binding level at 1 uM by Kinomescan method relative to control
Chain of Mitogen-activated protein kinase kinase kinase 6 (Homo sapiens) (O95382 whole entry, the tested form may be a part): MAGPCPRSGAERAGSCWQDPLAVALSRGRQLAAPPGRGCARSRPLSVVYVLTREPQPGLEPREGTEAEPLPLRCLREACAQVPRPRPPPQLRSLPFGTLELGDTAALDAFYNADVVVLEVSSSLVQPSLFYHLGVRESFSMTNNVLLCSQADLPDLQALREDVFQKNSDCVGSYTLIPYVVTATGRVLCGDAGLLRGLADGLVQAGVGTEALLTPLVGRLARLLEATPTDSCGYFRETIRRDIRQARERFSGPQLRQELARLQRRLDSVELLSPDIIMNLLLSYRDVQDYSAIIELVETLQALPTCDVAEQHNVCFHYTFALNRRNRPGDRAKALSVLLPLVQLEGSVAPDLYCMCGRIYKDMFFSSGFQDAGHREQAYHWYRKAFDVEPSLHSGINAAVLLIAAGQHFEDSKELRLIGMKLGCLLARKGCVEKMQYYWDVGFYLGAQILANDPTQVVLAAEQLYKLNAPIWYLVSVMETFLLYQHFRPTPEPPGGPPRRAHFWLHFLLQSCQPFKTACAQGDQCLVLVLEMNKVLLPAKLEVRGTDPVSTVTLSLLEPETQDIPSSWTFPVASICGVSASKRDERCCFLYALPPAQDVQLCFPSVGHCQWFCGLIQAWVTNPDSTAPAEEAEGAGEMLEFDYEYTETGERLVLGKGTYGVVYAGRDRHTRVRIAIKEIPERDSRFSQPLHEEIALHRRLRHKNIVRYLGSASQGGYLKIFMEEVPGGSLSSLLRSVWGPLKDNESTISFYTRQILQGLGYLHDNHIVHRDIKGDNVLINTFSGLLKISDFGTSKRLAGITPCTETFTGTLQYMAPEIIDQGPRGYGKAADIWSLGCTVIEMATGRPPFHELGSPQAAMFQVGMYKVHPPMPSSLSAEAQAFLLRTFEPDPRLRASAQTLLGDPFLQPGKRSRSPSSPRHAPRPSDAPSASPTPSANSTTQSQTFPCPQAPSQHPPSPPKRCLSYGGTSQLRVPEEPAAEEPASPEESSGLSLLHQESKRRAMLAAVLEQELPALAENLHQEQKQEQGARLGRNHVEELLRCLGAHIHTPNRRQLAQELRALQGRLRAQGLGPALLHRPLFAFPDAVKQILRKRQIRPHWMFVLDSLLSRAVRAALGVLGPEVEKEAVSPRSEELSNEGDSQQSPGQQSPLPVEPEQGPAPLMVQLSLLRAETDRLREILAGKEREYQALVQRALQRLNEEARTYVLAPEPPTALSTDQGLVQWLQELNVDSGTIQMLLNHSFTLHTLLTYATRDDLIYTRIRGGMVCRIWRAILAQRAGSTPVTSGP
Outline: (§4)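 KinomeScan, an active site-directed competition binding panel of 468 kinases. The test compound was at 1 μM. The readout is remaining kinase binding as a percentage of the DMSO control. Scores above 35% were treated as weak binding and not listed.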

[11] = target: Serine/threonine-protein kinase DCLK1 (Homo sapiens) (UniProt O15075); assay: Binding affinity to wild-type human partial length DCAMKL1 (L270 to A662 residues) expressed in mammalian expression system assessed as residual binding level at 1 uM by Kinomescan method relative to control
HCC827 [12] = assay: Antiproliferative activity against human HCC827 cells assessed as reduction in cell viability incubated for 72 hrs by cell-titer glo assay relative to control; format: functional
Outline: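 Cells seeded at 2000 cells/well, dosed next day with a range of concentrations (DMSO 0.2% as control), 72 h exposure, viability read by CellTiter-Glo luminescence. Dose–response curves and GR values derived with the online GR calculator. Two independent experiments, each in technical triplicate.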

[13] = target: Glycogen synthase kinase-3 alpha (Homo sapiens) (UniProt P49840); assay: Binding affinity to wild-type human full length GSK3A (M1 to S483 residues) expressed in bacterial expression system assessed as residual binding level at 1 uM by Kinomescan method relative to control
Outline: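 Active-site-directed KinomeScan competition binding panel covering 468 kinases, compound tested at 1 μM. Each readout is the kinase signal remaining with compound, expressed as a percentage of the DMSO control. […]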

Mus musculus = assay: In vivo inhibition of SRC in C57B6 mouse assessed as blocking of SRC pulldown at 5 mg/kg, ip measured after 2 to 4 hrs by Western blot analysis; format: functional, organism-based
Outline: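 Adult C57B6 mice, n = 2 per condition. Three intraperitoneal doses of 5 mg/kg, given every 12 h; vehicle is 5% DMSO/95% D5W. Spleens harvested 2 or 4 h after the last dose, homogenized and lysed in M-PER with protease/phosphatase inhibitors. Lysate incubated with 1 μM biotinylated probe TL13-68 overnight at 4 °C, streptavidin pulldown, SRC detected by Western blot.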

[14] = target: Homeodomain-interacting protein kinase 3 (Homo sapiens) (UniProt Q9H422); assay: Binding affinity to wild-type human partial length HIPK3 (M153 to N562 residues) expressed in mammalian expression system assessed as residual binding level at 1 uM by Kinomescan method relative to control; outline: as §2
Chain of Homeodomain-interacting protein kinase 3 (Homo sapiens) (Q9H422 whole entry, looked up, the tested form may be a part): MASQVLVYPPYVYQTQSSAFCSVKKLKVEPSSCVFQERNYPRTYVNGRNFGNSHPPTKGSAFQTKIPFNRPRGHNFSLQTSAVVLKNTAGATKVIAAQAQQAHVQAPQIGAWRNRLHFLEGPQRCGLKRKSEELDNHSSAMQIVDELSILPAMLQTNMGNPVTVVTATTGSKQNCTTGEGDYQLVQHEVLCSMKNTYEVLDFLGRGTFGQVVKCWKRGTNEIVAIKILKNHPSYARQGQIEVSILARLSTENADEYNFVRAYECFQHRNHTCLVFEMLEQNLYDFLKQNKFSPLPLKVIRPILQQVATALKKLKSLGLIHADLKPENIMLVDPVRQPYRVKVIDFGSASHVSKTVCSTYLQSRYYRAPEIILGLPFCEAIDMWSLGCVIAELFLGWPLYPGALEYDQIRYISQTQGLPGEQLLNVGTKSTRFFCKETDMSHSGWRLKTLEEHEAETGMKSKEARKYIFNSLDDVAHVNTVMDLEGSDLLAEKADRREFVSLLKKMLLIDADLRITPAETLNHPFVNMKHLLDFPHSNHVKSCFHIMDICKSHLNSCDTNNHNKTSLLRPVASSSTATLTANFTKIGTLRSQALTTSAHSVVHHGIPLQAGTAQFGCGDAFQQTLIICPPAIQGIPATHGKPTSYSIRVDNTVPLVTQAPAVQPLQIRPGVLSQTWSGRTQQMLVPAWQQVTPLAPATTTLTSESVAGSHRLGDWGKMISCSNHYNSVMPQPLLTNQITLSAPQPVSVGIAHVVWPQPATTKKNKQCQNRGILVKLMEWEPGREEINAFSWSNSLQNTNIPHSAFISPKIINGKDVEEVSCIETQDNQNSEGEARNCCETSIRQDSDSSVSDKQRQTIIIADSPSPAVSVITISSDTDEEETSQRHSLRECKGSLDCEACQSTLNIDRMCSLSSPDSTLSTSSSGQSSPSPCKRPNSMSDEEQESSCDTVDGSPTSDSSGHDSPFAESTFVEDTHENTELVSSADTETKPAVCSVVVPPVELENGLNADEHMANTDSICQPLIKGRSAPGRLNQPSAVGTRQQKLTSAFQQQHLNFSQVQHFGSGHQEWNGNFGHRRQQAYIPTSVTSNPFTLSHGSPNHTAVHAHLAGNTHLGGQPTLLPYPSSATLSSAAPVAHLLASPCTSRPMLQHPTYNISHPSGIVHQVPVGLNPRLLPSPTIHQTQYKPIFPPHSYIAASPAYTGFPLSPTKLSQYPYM

[15] = system: Mast/stem cell growth factor receptor Kit (Homo sapiens), P10721 [D816H]; assay: Binding affinity to human partial length KIT D816H mutant (I571 to D952 residues) expressed in mammalian expression system assessed as residual binding level at 1 uM by Kinomescan method relative to control; outline: as §3
[16] = target: Cyclin-dependent kinase 18 (Homo sapiens) (UniProt Q07002); assay: Binding affinity to wild-type human full length PCTK3 (M3 to F474 residues) expressed in bacterial expression system assessed as residual binding level at 1 uM by Kinomescan method relative to control; outline: as §4
Chain of Cyclin-dependent kinase 18 (Homo sapiens) (Q07002 whole entry, the tested form may be a part): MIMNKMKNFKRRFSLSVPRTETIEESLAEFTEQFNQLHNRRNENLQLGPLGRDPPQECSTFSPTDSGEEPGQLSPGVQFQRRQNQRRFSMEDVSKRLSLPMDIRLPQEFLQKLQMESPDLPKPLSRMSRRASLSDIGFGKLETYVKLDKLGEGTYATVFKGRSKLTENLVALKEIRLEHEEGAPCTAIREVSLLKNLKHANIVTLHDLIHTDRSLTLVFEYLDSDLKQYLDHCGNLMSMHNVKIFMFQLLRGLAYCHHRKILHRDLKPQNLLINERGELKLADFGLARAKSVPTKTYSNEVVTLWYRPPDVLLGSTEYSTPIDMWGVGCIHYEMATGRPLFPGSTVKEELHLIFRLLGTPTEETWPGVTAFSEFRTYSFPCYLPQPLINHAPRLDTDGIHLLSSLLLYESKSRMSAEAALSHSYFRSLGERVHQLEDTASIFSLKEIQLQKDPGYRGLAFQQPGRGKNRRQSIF

[17] = target: Tyrosine-protein kinase Srms (Homo sapiens) (UniProt Q9H3Y6); assay: Binding affinity to wild-type human partial length SRMS (L208 to P488 residues) expressed in mammalian expression system assessed as residual binding level at 1 uM by Kinomescan method relative to control
HCC827 [18] = assay: Antiproliferative activity against human HCC827 cells assessed as reduction in cell viability incubated for 72 hrs by cell-titer glo assay; conditions: HCC827, 72 h

C=CC(=O)Nc1ccccc1Nc1nc(Nc2ccc(N3CCN(C)CC3)cc2)ncc1C(=O)Nc1c(C)cccc1Cl
Activity [1]: 100% | Activity [2]: 100% | Activity [3]: 100% | Activity [4]: 100% | Activity [5]: 59% | Activity [6]: 100% | Activity [7]: 17% | Activity [8]: 100% | Activity [9]: 100% | Activity [10]: 64% | Activity [11]: 100% | Emax (HCC827 [12]): -0.6 | Activity [13]: 100% | inhibition (Mus musculus): Active | Activity [14]: 99% | Activity [15]: 41% | Activity [16]: 98% | Activity [17]: 87% | pIC50 (HCC827 [18]): 6.30

— ChEMBL document CHEMBL4354843, “Structure-Based Design of a Potent and Selective Covalent Inhibitor for SRC Kinase That Targets a P-Loop Cysteine” (J Med Chem, 2020)
